Measurements reported in ChEMBL document CHEMBL3525903 (Drug Metab Dispos, 2013).

What was measured:
[1] = biological target: T1, Solute carrier organic anion transporter family member 1B3 (Homo sapiens, UniProt Q9NPD5); assay: Inhibition of OATP1B3 (unknown origin) expressed in HEK293 cells assessed as reduction of [3H]CCK8 substrate uptake at 100 uM by liquid scintillation counting; format: ADME, cell-based; conditions: hek293, 100 µM
T1 sequence (Q9NPD5 whole entry): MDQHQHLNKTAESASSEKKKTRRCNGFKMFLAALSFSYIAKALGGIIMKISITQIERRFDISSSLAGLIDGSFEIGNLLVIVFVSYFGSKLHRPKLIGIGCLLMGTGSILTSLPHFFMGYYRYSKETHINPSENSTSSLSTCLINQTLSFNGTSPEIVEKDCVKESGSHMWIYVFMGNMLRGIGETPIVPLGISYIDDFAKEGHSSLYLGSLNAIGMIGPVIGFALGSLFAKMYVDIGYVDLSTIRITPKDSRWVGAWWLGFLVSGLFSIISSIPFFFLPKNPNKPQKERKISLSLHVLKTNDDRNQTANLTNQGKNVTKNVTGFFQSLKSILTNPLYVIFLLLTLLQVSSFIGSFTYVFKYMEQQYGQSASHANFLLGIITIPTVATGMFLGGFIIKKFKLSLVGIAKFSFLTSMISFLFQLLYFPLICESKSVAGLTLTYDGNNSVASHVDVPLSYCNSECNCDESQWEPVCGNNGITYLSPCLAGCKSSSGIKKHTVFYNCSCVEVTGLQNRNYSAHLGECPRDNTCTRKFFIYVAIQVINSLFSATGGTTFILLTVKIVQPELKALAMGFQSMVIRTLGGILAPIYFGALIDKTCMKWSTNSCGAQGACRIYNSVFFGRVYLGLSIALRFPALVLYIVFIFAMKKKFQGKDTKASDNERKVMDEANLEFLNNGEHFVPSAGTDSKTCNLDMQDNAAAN
Summary of the method: (§1)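 HEK293 cells transiently transfected with OAT, OATP or OCT plasmid (FuGENE6; 24 h, then 24 h more with sodium butyrate), or stable OCTN1/OCTN2 lines; vector-transfected cells as control. Washed, preincubated 15–60 min at 37 °C in modified Krebs-Henseleit/25 mM HEPES buffer. Uptake of radiolabelled substrate, 100 µM inhibitor. Cells lysed in NaOH and counted by scintillation; counts normalised to medium radioactivity and Lowry protein; vector uptake subtracted.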

[2] = biological target: T2, Solute carrier organic anion transporter family member 1B1 (Homo sapiens, UniProt Q9Y6L6); assay: Inhibition of OATP1B1 (unknown origin) expressed in HEK293 cells assessed as reduction of [3H]E217betaG substrate uptake at 100 uM by liquid scintillation counting; format: ADME, cell-based; conditions: hek293, 100 µM; summary of the method: as §1
T2 sequence (Q9Y6L6 whole entry): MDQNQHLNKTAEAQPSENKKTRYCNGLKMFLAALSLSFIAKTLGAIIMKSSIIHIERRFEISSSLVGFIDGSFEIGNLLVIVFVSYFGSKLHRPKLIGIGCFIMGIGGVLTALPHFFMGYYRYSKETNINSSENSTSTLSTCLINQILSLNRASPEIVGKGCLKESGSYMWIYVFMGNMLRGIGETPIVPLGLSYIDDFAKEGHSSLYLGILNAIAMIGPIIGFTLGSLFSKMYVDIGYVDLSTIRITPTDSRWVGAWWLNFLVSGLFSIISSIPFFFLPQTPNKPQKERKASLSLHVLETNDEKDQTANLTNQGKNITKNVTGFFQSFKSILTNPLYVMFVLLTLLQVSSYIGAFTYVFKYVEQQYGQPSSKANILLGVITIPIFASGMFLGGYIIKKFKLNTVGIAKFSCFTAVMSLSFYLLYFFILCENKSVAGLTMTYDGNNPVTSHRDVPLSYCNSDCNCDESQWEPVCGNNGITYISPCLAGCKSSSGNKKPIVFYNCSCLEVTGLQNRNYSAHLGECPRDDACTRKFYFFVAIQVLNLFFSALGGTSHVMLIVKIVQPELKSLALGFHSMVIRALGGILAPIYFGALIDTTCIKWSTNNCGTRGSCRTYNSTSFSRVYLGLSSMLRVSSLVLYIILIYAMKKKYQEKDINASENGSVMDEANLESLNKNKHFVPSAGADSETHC

[3] = biological target: T3, Broad substrate specificity ATP-binding cassette transporter ABCG2 (Homo sapiens, UniProt Q9UNQ0); assay: Inhibition of human BCRP expressed in MDCK2 cells assessed as reduction of [3H]E-sul substrate transport at 50 uM by liquid scintillation counting; format: ADME, cell-based; conditions: mdck-ii
T3 sequence (Q9UNQ0 whole entry): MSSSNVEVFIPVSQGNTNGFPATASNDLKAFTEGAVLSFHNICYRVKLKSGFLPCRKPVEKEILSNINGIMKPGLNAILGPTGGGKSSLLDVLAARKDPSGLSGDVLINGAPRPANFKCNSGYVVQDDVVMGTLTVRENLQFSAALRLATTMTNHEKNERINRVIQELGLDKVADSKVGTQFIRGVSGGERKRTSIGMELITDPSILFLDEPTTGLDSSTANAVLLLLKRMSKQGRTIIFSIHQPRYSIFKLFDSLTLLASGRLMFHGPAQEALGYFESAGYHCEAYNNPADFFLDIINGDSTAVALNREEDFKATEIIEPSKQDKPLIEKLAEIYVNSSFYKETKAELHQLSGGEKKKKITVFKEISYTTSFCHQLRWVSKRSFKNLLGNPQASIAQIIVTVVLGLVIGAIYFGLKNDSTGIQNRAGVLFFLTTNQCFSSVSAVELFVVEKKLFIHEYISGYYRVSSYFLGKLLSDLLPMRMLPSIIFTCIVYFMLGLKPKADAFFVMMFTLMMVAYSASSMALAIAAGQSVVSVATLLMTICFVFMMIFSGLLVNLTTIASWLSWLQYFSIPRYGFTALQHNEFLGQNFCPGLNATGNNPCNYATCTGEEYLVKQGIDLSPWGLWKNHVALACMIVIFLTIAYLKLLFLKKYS
Summary of the method: (§2)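 Membrane vesicles made from MDCKII cells expressing BCRP or MRP2, and from parental cells (1 μg/μL protein). Run in Tris-sucrose buffer, pH 7.4, with 10 mM MgCl2, creatine phosphokinase and ATP, or AMP as control. Substrates: 0.035 μM [3H]E-sul for BCRP, 2 min; 0.033 μM [3H]E217βG for MRP2, 5 min; both at 37 °C. Stopped ice-cold, filtered, and counted by scintillation.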

[4] = biological target: T4, Organic anion transporter 3 (Homo sapiens, UniProt Q8TCC7); assay: Inhibition of OAT3 (unknown origin) expressed in HEK293 cells assessed as reduction of [3H]E-sul substrate uptake at 100 uM by liquid scintillation counting; format: ADME, cell-based; conditions: hek293, 100 µM; summary of the method: as §1
T4 sequence (Q8TCC7 whole entry): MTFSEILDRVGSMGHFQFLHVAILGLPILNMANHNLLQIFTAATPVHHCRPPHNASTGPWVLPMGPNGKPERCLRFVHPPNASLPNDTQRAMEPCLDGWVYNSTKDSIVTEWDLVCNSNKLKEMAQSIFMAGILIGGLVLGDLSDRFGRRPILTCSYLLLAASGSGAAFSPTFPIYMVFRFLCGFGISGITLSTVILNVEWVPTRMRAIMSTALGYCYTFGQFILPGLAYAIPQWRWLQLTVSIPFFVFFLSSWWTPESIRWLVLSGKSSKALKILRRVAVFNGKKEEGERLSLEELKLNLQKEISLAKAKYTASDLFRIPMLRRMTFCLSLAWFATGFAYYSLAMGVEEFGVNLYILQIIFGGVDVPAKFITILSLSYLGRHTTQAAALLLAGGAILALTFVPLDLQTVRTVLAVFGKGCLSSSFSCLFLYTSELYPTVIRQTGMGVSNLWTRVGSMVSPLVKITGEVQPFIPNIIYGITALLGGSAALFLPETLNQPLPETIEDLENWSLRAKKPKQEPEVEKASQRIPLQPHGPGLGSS

[5] = biological target: T5, Solute carrier family 22 member 11 (Homo sapiens, UniProt Q9NSA0); assay: Inhibition of OAT4 (unknown origin) expressed in HEK293 cells assessed as reduction of [3H]E-sul substrate uptake at 500 uM by liquid scintillation counting; format: ADME, cell-based; conditions: hek293, 500 µM
T5 sequence (Q9NSA0 whole entry): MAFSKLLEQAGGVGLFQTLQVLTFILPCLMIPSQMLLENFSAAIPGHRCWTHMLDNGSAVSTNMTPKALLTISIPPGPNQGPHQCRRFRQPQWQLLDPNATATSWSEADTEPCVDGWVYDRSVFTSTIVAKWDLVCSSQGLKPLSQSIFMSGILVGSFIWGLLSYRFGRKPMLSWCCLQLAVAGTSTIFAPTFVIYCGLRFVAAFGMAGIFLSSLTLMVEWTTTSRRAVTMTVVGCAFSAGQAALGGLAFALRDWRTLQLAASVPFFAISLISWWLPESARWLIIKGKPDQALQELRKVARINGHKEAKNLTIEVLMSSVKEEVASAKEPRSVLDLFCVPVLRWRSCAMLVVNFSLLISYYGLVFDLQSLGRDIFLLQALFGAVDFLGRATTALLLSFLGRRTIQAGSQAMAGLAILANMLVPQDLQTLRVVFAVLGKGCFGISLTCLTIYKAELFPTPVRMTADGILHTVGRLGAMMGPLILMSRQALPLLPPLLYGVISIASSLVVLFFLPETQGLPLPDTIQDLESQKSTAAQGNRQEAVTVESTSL
Summary of the method: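 HEK293 cells transfected with OAT4, incubated with 0.1 μM [3H]E-sul and probenecid 500 µM as the inhibitor. Uptake counted by scintillation, normalised to protein, with vector uptake subtracted.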

[6] = biological target: ATP-binding cassette sub-family C member 2 (Homo sapiens, UniProt Q92887); assay: Inhibition of human MRP2 expressed in MDCK2 cells assessed as reduction of [3H]E217betaG substrate transport at 25 uM by liquid scintillation counting; format: ADME, cell-based; conditions: mdck-ii; summary of the method: as §2
Chain of ATP-binding cassette sub-family C member 2 (Q92887 whole entry): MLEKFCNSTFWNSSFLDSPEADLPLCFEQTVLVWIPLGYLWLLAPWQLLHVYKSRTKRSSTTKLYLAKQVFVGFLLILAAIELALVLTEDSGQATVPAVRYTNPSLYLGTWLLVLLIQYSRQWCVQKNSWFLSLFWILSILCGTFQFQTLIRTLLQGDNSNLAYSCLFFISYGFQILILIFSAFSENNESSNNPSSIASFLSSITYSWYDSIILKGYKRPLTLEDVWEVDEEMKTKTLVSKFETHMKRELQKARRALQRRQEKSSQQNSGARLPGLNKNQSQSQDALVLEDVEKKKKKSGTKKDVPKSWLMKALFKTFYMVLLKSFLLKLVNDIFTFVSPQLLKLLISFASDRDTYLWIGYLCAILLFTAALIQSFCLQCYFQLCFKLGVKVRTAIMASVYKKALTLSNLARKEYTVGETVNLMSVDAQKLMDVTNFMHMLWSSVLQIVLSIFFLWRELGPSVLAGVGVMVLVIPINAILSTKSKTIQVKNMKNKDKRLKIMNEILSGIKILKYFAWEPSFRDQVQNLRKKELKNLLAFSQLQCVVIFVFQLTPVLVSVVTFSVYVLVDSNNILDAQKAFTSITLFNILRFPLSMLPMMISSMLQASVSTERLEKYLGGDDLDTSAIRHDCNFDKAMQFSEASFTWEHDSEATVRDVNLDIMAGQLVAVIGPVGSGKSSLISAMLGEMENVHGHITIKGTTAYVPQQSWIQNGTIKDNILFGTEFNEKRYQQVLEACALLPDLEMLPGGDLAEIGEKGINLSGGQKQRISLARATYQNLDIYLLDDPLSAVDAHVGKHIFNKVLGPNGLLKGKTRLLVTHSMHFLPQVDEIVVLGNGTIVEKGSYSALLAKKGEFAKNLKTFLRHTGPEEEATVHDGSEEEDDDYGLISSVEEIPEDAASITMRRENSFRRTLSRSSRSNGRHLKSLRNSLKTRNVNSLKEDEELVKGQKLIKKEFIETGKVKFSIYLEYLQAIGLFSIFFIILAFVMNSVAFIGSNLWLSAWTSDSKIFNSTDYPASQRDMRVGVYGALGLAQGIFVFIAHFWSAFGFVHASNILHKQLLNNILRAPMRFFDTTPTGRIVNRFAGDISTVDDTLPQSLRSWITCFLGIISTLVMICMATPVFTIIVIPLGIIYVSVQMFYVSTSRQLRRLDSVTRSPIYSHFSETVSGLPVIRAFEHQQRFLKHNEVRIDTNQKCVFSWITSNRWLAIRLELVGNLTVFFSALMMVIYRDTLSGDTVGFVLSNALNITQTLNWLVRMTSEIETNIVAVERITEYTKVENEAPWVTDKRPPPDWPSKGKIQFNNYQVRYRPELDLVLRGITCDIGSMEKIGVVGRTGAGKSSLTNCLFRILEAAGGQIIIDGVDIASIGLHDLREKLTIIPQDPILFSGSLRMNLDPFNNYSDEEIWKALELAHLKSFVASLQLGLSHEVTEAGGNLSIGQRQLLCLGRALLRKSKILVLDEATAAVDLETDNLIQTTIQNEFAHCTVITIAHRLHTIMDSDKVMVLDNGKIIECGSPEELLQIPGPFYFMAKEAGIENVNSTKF

[7] = biological target: T6, OCTN1 (SLC22A4) (Homo sapiens, UniProt Q9H015); assay: Inhibition of OCTN1 (unknown origin) expressed in HEK293 cells assessed as reduction of [3H]ergothioneine substrate uptake at 1500 uM by liquid scintillation counting; format: cell-based; conditions: HEK293 cells expressing OCTN1, probe [3H]ergothioneine
T6 sequence (Q9H015 whole entry): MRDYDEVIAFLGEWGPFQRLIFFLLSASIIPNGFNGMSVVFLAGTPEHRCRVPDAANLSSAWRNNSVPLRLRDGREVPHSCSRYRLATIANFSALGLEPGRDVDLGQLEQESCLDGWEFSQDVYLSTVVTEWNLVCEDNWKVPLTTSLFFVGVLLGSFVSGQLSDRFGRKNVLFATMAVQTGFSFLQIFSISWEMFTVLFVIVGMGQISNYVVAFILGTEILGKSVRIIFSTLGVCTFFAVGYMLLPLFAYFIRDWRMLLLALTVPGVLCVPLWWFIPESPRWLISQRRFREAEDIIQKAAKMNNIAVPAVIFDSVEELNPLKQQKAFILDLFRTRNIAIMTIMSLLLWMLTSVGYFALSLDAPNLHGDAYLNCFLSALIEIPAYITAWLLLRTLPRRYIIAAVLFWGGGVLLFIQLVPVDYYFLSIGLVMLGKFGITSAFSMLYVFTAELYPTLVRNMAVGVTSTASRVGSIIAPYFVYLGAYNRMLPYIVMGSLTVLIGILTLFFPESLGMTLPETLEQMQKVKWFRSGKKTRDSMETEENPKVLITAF
Summary of the method: (§3)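 HEK293 cells stably expressing OCTN1 or OCTN2, cultured two days before the assay. Quinidine 1500 µM tested against [3H]ergothioneine (1 μM, OCTN1) or [3H]carnitine (0.1 μM, OCTN2). Vector-cell uptake subtracted.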

[8] = biological target: T7, OCTN2 (Homo sapiens, UniProt O76082); assay: Inhibition of OCTN2 (unknown origin) expressed in HEK293 cells assessed as reduction of [3H]carnitine substrate uptake at 1500 uM by liquid scintillation counting; format: cell-based; conditions: HEK293 cells expressing OCTN2, probe [3H]carnitine; summary of the method: as §3
T7 sequence (O76082 whole entry): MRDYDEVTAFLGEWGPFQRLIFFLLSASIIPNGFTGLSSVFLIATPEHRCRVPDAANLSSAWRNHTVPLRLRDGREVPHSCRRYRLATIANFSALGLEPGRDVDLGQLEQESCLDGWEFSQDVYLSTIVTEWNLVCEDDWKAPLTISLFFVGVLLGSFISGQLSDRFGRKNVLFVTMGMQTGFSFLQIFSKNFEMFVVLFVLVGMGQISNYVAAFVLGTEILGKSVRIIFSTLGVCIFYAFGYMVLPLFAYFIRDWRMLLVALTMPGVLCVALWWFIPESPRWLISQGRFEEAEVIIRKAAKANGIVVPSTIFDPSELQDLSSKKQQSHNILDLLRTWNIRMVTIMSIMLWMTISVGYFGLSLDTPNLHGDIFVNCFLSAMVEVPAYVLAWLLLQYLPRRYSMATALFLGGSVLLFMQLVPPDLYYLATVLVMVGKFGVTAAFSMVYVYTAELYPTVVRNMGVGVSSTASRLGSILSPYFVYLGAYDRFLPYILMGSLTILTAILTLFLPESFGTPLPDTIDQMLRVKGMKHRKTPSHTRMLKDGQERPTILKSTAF

CO[C@H]1/C=C/O[C@@]2(C)Oc3c(C)c(O)c4c(O)c(c(/C=N/N5CCN(C)CC5)c(O)c4c3C2=O)NC(=O)/C(C)=C\C=C\[C@H](C)[C@H](O)[C@@H](C)[C@@H](O)[C@@H](C)[C@H](OC(C)=O)[C@@H]1C [RIFAMPIN]
inhibition (INH) [1]: 97.4%
inhibition (INH) [2]: 98.4%

COc1cc2nc(N3CCN(C(=O)c4ccco4)CC3)nc(N)c2cc1OC [PRAZOSIN]
inhibition (INH) [3]: Active

CCCN(CCC)S(=O)(=O)c1ccc(C(=O)O)cc1 [PROBENECID]
inhibition (INH) [4]: 88.5%
inhibition (INH) [5]: 81.4%

CN(C)C(=O)CCSC(SCCC(=O)O)c1cccc(/C=C/c2ccc3ccc(Cl)cc3n2)c1 (stereo not drawn) [MK-571]
inhibition (INH) [6]: Active

C=C[C@H]1C[N@@]2CC[C@H]1C[C@@H]2[C@@H](O)c1ccnc2ccc(OC)cc12 [QUINIDINE]
inhibition at 1500 µM [7]: 83.9%
inhibition at 1500 µM [8]: 89.9%
